These results are taken from ChEMBL document CHEMBL5038641, “Development of PDE6D and CK1α Degraders through Chemical Derivatization of FPFT-2216” (J Med Chem, 2022).

One experiment deals with NCI-H358. Nature of the experiment: Antiproliferative activity against human NCI-H358 cells assessed as reduction in cell viability measured after 3 days by Celltiter-Glo assay. It counts as functional, cell-based. As to conditions: for IC50: NCI-H358, 72 h; for Activity: time 3.0 day. Summed up:
(§1)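 Cells grown per supplier recommendations with 10% FBS plus penicillin/streptomycin and mycoplasma-checked. 800 cells per well in 384-well format, dosed the next day at the indicated concentrations; depending on the agent, dosing was once or daily. Viability was read by CellTiter-Glo luminescence after three days of treatment, with a 20 min incubation before reading.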

The next experiment has as its system MIA PaCa-2. Description: Antiproliferative activity against human MIA PaCa-2 cells assessed as reduction in cell viability measured after 3 days by Celltiter-Glo assay. It counts as functional, cell-based. The following applies: for IC50: MIA PaCa-2, 72 h; for Activity: time 3.0 day. Summed up:
as §1

The subject of a further experiment is AGS. Description: Antiproliferative activity against human AGS cells assessed as reduction in cell viability measured after 3 days by Celltiter-Glo assay. It counts as functional, cell-based. As to conditions: for IC50: 72 h; for Activity: time 3.0 day. Summed up: as §1
A general note: In ATP-based viability assays light output follows the ATP content of the culture.

The next experiment has as its system PaTu 8988t. Description: Antiproliferative activity against human PaTu 8988t cells assessed as reduction in cell viability measured after 3 days by Celltiter-Glo assay. It counts as functional, cell-based. As to conditions: for IC50: 72 h; for Activity: time 3.0 day. The gist of the method: as §1
Experiment [1] addresses T1, Cereblon/Ikaros (Homo sapiens) (UniProt Q96SW2+Q13422). Description: Protac activity at CRBN/IKZF1 in human MOLT-4 cells assessed as induction of IKZF1 degradation at 1 microM measured after 4 hrs by Immunoblotting analysis. It counts as cell-based. The gist of the method:
(§2)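 MOLT4 cells treated for 4 h, either at a single 1 µM screening dose or across a concentration series. Lysates were made in RIPA with protease/phosphatase inhibitors, and 20 μg protein was resolved by SDS-PAGE and transferred to nitrocellulose. PDE6D, IKZF1, IKZF3 and CK1α were immunoblotted against β-actin and detected with IRDye secondaries.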

For experiment [2], the target named is T2, Cereblon/Casein kinase I alpha (Homo sapiens) (UniProt P48729+Q96SW2). Description: Protac activity at CRBN/CK1alpha in human MOLT-4 cells assessed as induction of CK1alpha degradation at 1 microM measured after 4 hrs by Immunoblotting analysis. It counts as cell-based. The gist of the method:
as §2

The target in experiment [3] is T3, Protein cereblon/Retinal rod rhodopsin-sensitive cGMP 3',5'-cyclic phosphodiesterase subunit delta (Homo sapiens, UniProt O43924+Q96SW2). Description: Protac activity at CRBN/PDE6D in human MOLT-4 cells assessed as induction of PDE6D degradation at 1 microM measured after 4 hrs by Immunoblotting analysis. It counts as cell-based. The gist of the method:
as §2
Target sequence in this assay (O43924 whole entry, looked up): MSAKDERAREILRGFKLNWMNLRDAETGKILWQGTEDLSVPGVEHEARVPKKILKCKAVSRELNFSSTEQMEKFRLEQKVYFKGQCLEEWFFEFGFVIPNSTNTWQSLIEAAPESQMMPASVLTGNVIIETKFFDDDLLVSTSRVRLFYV
Target sequence in this assay (Q96SW2 whole entry, looked up): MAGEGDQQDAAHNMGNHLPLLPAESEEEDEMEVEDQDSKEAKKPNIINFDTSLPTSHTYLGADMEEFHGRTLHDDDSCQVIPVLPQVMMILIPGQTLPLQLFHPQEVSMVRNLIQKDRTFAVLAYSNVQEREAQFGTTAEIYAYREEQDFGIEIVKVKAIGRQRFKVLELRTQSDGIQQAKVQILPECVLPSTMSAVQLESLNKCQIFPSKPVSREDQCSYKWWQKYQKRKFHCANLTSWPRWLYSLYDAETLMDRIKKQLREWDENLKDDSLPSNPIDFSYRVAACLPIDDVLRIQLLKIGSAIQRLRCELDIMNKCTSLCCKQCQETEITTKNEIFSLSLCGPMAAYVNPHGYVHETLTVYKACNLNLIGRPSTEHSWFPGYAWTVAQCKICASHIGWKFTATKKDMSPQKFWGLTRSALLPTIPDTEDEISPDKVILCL
A general note: A western blot detects proteins with antibodies after separation by electrophoresis.

In experiment [4] the target is T1, Cereblon/Ikaros (Homo sapiens). Description: Protac activity at CRBN/IKZF1 in human MOLT-4 cells assessed as induction of IKZF1 degradation at 250 nM measured after 4 hrs by proteome mass spectrometry.
The target in experiment [5] is T4, Protein cereblon/Zinc finger protein Aiolos (Homo sapiens) (UniProt Q96SW2+Q9UKT9). Nature of the experiment: Protac activity at CRBN/IKZF3 in human MOLT-4 cells assessed as induction of IKZF3 degradation at 250 nM measured after 4 hrs by proteome mass spectrometry.
The target in experiment [6] is T4, Protein cereblon/Zinc finger protein Aiolos (Homo sapiens). Description: Protac activity at CRBN/IKZF3 in human MOLT-4 cells assessed as induction of IKZF3 degradation at 1 microM measured after 4 hrs by Immunoblotting analysis. It counts as cell-based. Summed up:
as §2

Experiment [7] concerns the target Retinal rod rhodopsin-sensitive cGMP 3',5'-cyclic phosphodiesterase subunit delta (Homo sapiens) (UniProt O43924). Nature of the experiment: Induction of PDE6D degradation in human CRBN-null MOLT4 cells at 8 to 200 nM incubated for 4 hrs by Immunoblotting analysis. It counts as cell-based. As to conditions: MOLT-4, dose 8-200 nM.
For experiment [8], the target named is DNA-binding protein Ikaros (Homo sapiens) (UniProt Q13422). Description: Induction of IKZF1 degradation in human CRBN-null MOLT4 cells at 8 to 200 nM incubated for 4 hrs by Immunoblotting analysis. It counts as cell-based. The following applies: MOLT-4, dose 8-200 nM.
The target of experiment [9] is T3, Protein cereblon/Retinal rod rhodopsin-sensitive cGMP 3',5'-cyclic phosphodiesterase subunit delta. Description: Protac activity at CRBN/PDE6D in human MM1.S cells assessed as induction of PDE6D degradation measured after 4 hrs by Immunoblotting analysis. It counts as cell-based. The gist of the method:
(§3)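 Jurkat or MM.1S cells given the indicated concentrations, up to 1 µM, for 4 h. RIPA lysates (30 min on ice) with 20 μg protein per lane were separated by SDS-PAGE and transferred to nitrocellulose. Blots were probed for PDE6D, IKZF1 (1:1000), IKZF3 (1:1000) and CK1α, with β-actin control and IRDye fluorescent secondary detection.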

For experiment [10] the target is unchanged. Nature of the experiment: Protac activity at CRBN/PDE6D in human MOLT-4 cells assessed as induction of PDE6D degradation measured after 4 hrs by Immunoblotting analysis. It counts as cell-based. The gist of the method:
as §2

Experiment [11] shares this target. Description: Protac activity at CRBN/PDE6D in human Jurkat cells assessed as induction of PDE6D degradation measured after 4 hrs by Immunoblotting analysis. It counts as cell-based. Summed up: as §3
Experiment [12] concerns the target T1, Cereblon/Ikaros (Homo sapiens). Nature of the experiment: Protac activity at CRBN/IKZF1 in human Jurkat cells assessed as induction of IKZF1 degradation measured after 4 hrs by Immunoblotting analysis. It counts as cell-based. The gist of the method:
as §3

Experiment [13] concerns the target T4, Protein cereblon/Zinc finger protein Aiolos (Homo sapiens). Nature of the experiment: Protac activity at CRBN/IKZF3 in human MM1.S cells assessed as induction of IKZF3 degradation measured after 4 hrs by Immunoblotting analysis. It counts as cell-based. The gist of the method:
as §3

Experiment [14] deals with T2, Cereblon/Casein kinase I alpha (Homo sapiens). Description: Protac activity at CRBN/CK1alpha in human MM1.S cells assessed as induction of CK1alpha degradation at 40 nM measured after 4 hrs by Immunoblotting analysis. It counts as cell-based. Summed up: as §3
Experiment [15] has as its target T4, Protein cereblon/Zinc finger protein Aiolos (Homo sapiens). Description: Protac activity at CRBN/IKZF3 in human MOLT-4 cells assessed as induction of IKZF3 degradation measured after 4 hrs by Immunoblotting analysis. It counts as cell-based. The gist of the method: as §2
Experiment [16] concerns the target T1, Cereblon/Ikaros (Homo sapiens). Description: Protac activity at CRBN/IKZF1 in human MM1.S cells assessed as induction of IKZF1 degradation measured after 4 hrs by Immunoblotting analysis. It counts as cell-based. The gist of the method: as §3
The target is the same in experiment [17]. Description: Protac activity at CRBN/IKZF1 in human MOLT-4 cells assessed as induction of IKZF1 degradation measured after 4 hrs by Immunoblotting analysis. It counts as cell-based. The gist of the method:
as §2

Experiment [18] deals with T4, Protein cereblon/Zinc finger protein Aiolos (Homo sapiens). Description: Protac activity at CRBN/IKZF3 in human Jurkat cells assessed as induction of IKZF3 degradation measured after 4 hrs by Immunoblotting analysis. It counts as cell-based. Summed up:
as §3

Activity calls are given as the source filed them. The calls are words filed in the database; no cut-off is given here. Bounds are passed on as bounds.

As usually defined, the IC50 is the concentration that gives 50% inhibition. One may read the DC50 as the concentration at which degradation of the target reaches its halfway point.

T4 sequence (Q96SW2 whole entry, looked up): as above
T4 sequence (Q9UKT9 whole entry, looked up): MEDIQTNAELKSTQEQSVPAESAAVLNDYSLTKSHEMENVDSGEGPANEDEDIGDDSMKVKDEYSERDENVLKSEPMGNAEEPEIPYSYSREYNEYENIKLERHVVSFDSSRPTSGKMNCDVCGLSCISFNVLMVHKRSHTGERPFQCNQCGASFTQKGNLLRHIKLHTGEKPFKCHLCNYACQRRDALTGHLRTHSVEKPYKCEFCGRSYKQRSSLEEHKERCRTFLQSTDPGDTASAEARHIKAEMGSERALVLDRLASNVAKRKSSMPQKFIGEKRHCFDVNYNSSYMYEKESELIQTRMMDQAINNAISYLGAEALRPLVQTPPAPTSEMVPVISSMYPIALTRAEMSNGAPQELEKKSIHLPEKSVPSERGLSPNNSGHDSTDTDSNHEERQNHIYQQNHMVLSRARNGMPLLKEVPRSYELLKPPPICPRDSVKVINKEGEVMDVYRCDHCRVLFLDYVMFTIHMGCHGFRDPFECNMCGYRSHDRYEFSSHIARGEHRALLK
T2 sequence (P48729 2-337 limits assumed): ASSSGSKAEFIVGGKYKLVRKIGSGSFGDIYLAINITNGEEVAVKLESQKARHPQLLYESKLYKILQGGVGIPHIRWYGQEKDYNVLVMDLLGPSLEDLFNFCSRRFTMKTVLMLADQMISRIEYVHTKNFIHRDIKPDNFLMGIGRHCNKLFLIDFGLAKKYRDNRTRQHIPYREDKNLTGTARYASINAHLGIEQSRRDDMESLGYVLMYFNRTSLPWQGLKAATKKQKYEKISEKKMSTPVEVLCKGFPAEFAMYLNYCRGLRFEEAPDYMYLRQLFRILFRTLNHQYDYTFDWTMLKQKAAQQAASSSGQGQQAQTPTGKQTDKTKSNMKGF
T2 sequence (Q96SW2 whole entry partner): as the sequence (Q96SW2 whole entry, looked up) above
Retinal rod rhodopsin-sensitive cGMP 3',5'-cyclic phosphodiesterase subunit delta (Homo sapiens), sequence (O43924 whole entry): as the sequence (O43924 whole entry, looked up) above
DNA-binding protein Ikaros (Homo sapiens), sequence (Q13422 whole entry): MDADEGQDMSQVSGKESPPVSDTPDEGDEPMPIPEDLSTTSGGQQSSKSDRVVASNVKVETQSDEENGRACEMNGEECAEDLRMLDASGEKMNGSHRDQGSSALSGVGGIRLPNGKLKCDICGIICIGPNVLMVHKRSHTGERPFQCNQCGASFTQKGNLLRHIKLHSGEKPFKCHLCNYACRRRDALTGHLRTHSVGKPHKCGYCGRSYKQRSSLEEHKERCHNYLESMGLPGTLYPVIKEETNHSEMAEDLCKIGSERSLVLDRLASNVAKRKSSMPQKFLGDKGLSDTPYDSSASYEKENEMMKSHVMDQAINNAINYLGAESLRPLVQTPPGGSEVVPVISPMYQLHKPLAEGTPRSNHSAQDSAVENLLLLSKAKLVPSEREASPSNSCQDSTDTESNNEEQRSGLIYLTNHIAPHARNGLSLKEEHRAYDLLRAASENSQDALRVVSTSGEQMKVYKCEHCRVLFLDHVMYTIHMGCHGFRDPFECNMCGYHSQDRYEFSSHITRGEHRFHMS

As for `CNc1nccc(CN([C@H]2CC[C@H](N)CC2)S(=O)(=O)c2ccc(S(=O)(=O)N(Cc3ccc(Cl)cc3)C3CCCC3)cc2)n1`, the IC50 in the experiment with NCI-H358 was determined as 954 nM; in the experiment with MIA PaCa-2, 507 nM; in the experiment on AGS it was 1200 nM; in the experiment on PaTu 8988t, 1200 nM.
With `COc1c(-c2cn(C3CCC(=O)NC3=O)nn2)csc1C(=O)N1CCCC1` (stereo unspecified), the result in [1], in experiment [3], in experiment [4], in [5] and in experiment [6] was inactive. In addition, the Activity in experiment [2] is 70%.
As to `COc1c(-c2cn(C3CCC(=O)NC3=O)nn2)csc1C(=O)NC1CCCC1` (stereo unspecified), the result in experiment [1], in experiment [3] and in experiment [6] was inactive. For the same compound, the Activity in experiment [2] was determined as 70%.
For `COc1cscc1-c1cn(C2CCC(=O)NC2=O)nn1` (stereo unspecified), the result (in experiment [7]; in the experiment with NCI-H358; in [8]; with MIA PaCa-2; with AGS; in the experiment with PaTu 8988t) was inactive.
In the case of `C=C(F)C(=O)N1CCN(c2nc(OC[C@@H]3CCCN3C)nc3c2CCN(c2cccc4cccc(Cl)c24)C3)C[C@@H]1CC#N` [ADAGRASIB], the IC50 with NCI-H358 came to 6 nM; with MIA PaCa-2 it was 4 nM; in the experiment with AGS it was 1400 nM; in the experiment on PaTu 8988t, 3000 nM.
Consider `O=C1CCC(n2cc(-c3ccsc3)nn2)C(=O)N1` (stereo unspecified), for which the DC50 in [9], in experiment [10] and in [11] was below 200 nM throughout. In addition, the outcome in experiment [2] and in experiment [3] was Active. For the same compound, the result in the experiment on NCI-H358, in the experiment with MIA PaCa-2, in the experiment on AGS and in the experiment with PaTu 8988t was inactive.
As to `CSc1cscc1-c1cn(C2CCC(=O)NC2=O)nn1` (stereo unspecified), the outcome in [9], in experiment [3], in experiment [10] and in experiment [11] was Active. Besides, the outcome (in [1]; in experiment [2]; with NCI-H358; in [12]; in experiment [13]; in experiment [15]) was inactive. The result (in experiment [16]; in experiment [17]; in [18]; in the experiment on MIA PaCa-2; in the experiment with AGS; in experiment [6]) was inactive. The outcome in the experiment on PaTu 8988t was inactive. In experiment [14], the Activity worked out at 50%.
